ChEMBL document CHEMBL5338796, “Discovery of a Selective and Orally Bioavailable FGFR2 Degrader for Treating Gastric Cancer” (J Med Chem, 2023)
Active and inactive are the calls of the source. No cut-off for these calls is given here.

Experiments:
[1] = Toxicity in ICR mouse assessed as morphological changes in liver at 20 mg/kg, po measured for 30 days by hematoxyin-eosin staining based analysis; assay type: organism-based; settings: in vivo, 720 h, time 30 day
In short: (§1)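 ICR mice (n = 6) were dosed orally at 20 mg/kg/day for 30 days, alongside vehicle-treated controls. Mortality and clinical signs were checked daily. At the end, body and organ weights were recorded. Heart, liver, spleen, lung and kidney were examined by hematoxylin and eosin staining.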

[2] = test system: KATO III stomach cancer cell line; assay: Antiproliferative activity against human KATO III stomach cancer cell line assessed as reduction in cell viability measured for 72 hrs by celltiter-glo reagent based assay; assay type: functional
In short: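 Cancer lines KATO III, SNU16, NCI-H716, NCI-H1975, MV-4-11 and HEK293T treated 72 h; antiproliferative IC50 given as mean ± s.d. from three independent biological experiments.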

[3] = target: T1, Protein cereblon/Fibroblast growth factor receptor 2 (Homo sapiens, UniProt P21802+Q96SW2); assay: PROTAC activity at CRBN/FGFR2 in human KATO III stomach cancer cell line assessed as FGFR2 degradation measured for 6 hrs by immunoblot analysis; assay type: cell-based
T1 sequence (P21802 22-821 limits assumed): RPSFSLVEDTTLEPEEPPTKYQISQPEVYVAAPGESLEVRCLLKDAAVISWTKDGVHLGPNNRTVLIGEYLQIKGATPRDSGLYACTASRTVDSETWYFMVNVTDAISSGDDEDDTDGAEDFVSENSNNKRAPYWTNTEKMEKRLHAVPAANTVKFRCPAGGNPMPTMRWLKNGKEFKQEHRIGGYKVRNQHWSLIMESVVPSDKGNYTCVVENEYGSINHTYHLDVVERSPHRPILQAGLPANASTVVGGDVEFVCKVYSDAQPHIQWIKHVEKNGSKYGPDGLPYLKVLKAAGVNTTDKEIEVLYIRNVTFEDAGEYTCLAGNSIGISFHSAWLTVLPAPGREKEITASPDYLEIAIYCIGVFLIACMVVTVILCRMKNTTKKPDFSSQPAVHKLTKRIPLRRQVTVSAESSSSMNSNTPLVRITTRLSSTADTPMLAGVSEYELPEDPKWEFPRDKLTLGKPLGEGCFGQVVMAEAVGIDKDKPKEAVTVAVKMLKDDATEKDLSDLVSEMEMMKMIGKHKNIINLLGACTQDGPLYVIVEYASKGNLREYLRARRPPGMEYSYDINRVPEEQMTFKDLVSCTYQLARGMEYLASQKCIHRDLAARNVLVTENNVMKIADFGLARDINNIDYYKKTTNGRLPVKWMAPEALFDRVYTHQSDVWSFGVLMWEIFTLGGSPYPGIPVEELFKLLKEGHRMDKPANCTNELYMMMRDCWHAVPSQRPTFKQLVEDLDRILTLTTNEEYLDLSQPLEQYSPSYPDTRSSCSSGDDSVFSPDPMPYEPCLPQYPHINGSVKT
T1 sequence (Q96SW2 whole entry partner): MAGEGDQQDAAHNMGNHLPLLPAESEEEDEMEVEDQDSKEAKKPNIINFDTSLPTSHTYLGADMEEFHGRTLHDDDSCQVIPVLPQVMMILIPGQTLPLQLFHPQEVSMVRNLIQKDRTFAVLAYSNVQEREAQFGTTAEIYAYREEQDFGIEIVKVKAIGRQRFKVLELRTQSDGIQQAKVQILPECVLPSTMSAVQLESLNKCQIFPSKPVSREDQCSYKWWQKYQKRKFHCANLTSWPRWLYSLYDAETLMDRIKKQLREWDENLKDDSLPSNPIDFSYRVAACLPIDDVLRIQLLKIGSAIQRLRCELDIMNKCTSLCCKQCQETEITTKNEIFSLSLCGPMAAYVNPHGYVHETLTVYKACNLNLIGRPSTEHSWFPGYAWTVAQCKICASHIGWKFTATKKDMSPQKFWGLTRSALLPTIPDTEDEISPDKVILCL
In short: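 KATO III cells treated for 6 h at the stated concentrations, added from 10 mM DMSO stocks (final DMSO below 0.5%). Cells were washed with PBS and lysed in 2× loading buffer, then run on SDS-PAGE and blotted to PVDF. Anti-FGFR2 was applied overnight at 4 °C, with ECL detection. FGFR2 was expressed as FGFR2/β-actin, normalized to DMSO-treated cells, from three independent biological experiments.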

[4] = target: Macrophage colony-stimulating factor 1 receptor (Homo sapiens) (UniProt P07333); assay: Inhibition of partial length human CSF1R at 1000 nM by KINOMEscan analysis relative to control
In short: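 97-kinase scanEDGE panel screened at 1000 nM; results reported as % Ctrl, lower values meaning stronger inhibition.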

[5] = target: Mitogen-activated protein kinase kinase kinase 4 (Homo sapiens) (UniProt Q9Y6R4); assay: Inhibition of partial length human MAP3K4 at 1000 nM by KINOMEscan analysis relative to control
[6] = Toxicity in ICR mouse assessed as change in liver weight at 20 mg/kg, po measured for 30 days; assay type: organism-based; settings: in vivo, 720 h, time 30 day; in short: as §1
BaF3 [7] = assay: Antiproliferative activity against mouse BaF3 cells expressing Tel-FGFR1 assessed as cell growth inhibition measured after 72 hrs by celltiter-glo reagent based assay; assay type: functional; settings: BaF3, 72 h
In short: (§2)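 Ba/F3 cells stably expressing cytoplasmic TEL-FGFR1, -2, -3 or -4 fusions were treated in 96-well format, final DMSO 0.1%, for 72 h. Viability read by CellTiter-Glo luminescence after 10 min at room temperature. Inhibition calculated from blank- and control-corrected RLU; IC50 from 4-parameter concentration–response fit.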

BaF3 [8] = assay: Antiproliferative activity against mouse BaF3 cells expressing Tel-FGFR2 assessed as cell growth inhibition measured after 72 hrs by celltiter-glo reagent based assay; assay type: functional; settings: BaF3, 72 h; in short: as §2
[9] = Toxicity in BALB/c mouse xenografted with human SNU-16 cells assessed as body weight loss at 20 mg/kg, po administered for 15 days and measured on day 2; assay type: organism-based; settings: in vivo, 48 h, time 2 day
In short: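 Female BALB/c nude mice, 5 weeks old (20–22 g), carried subcutaneous SNU-16 xenografts in the right flank. Dosing began at mean tumor volume 50–100 mm3, after randomization by body weight, n = 5. Mice received 20 mg/kg/day by gavage in 0.5% CMC-Na, QD for 15 d, with vehicle controls. Body weight was measured every 2 days.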

[10] = AUC (0 to infinity) in mouse at 20 mg/kg, po measured at 0.25 to 24 hrs by LC-MS/MS analysis; settings: in vivo
[11] = target: T1, Protein cereblon/Fibroblast growth factor receptor 2; assay: PROTAC activity at CRBN/FGFR2 in human KATO III stomach cancer cell line assessed as FGFR2 degradation by measuring FGFR2 expression level upto 100 nM measured after 3 hrs by Western blotting analysis; assay type: cell-based
In short: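 Time course in KATO III cells: FGFR2/β-actin by Western blot at successive treatment times, normalized to DMSO control.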

[12] = Toxicity in ICR mouse assessed as change in kidney weight at 20 mg/kg, po measured for 30 days; assay type: organism-based; settings: in vivo, 720 h, time 30 day; in short: as §1
[13] = target: T1, Protein cereblon/Fibroblast growth factor receptor 2; assay: PROTAC activity at CRBN/FGFR2 in human KATO III stomach cancer cell line membrane assessed as reduction in membrane bound FGFR2 at 100 nM measured for 6 hrs by flow cytometry analysis; assay type: cell membranes
In short: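 Approx. 2 × 10^6 KATO III cells were treated 6 h at 100 nM. They were washed in cold PBS and stained with anti-FGFR2 (1:100, 4 °C, 1 h), then with Alexa Fluor 488 secondary (1:500, 4 °C, 1 h). Surface FGFR2 was read by flow cytometry on at least 100,000 events, with 488 nm excitation and FITC detection at 519 nm.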

[14] = target: Fibroblast growth factor receptor (Homo sapiens) (UniProt P22607+P11362+P22455+P21802); assay: Induction of FGFR degradation in human KATO III stomach cancer cell line assessed as reduction in PLCgamma phosphorylation at 50 nM measured for 6 hrs; assay type: cell-based
Fibroblast growth factor receptor (Homo sapiens), sequence (P11362 whole entry, looked up): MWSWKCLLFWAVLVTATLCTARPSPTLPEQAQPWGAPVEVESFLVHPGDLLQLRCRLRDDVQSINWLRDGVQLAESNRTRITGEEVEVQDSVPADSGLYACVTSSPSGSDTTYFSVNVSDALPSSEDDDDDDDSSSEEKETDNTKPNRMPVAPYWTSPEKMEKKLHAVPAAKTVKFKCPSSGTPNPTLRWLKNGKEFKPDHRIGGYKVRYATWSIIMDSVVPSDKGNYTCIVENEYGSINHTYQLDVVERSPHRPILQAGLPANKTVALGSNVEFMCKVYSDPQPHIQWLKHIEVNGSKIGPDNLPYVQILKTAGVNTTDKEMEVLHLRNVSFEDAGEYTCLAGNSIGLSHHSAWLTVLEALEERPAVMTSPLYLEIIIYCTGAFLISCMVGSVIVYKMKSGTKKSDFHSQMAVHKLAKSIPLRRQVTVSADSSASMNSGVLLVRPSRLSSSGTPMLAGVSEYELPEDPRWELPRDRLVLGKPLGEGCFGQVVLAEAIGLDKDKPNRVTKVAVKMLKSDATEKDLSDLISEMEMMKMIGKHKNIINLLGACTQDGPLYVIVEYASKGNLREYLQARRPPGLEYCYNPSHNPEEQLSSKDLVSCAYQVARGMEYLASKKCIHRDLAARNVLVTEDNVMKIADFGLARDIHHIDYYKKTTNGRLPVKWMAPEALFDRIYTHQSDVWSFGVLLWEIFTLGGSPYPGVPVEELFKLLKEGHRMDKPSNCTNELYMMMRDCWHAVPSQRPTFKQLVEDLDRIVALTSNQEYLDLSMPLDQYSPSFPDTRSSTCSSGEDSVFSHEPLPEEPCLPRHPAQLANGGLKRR
Fibroblast growth factor receptor (Homo sapiens), sequence (P21802 whole entry, looked up): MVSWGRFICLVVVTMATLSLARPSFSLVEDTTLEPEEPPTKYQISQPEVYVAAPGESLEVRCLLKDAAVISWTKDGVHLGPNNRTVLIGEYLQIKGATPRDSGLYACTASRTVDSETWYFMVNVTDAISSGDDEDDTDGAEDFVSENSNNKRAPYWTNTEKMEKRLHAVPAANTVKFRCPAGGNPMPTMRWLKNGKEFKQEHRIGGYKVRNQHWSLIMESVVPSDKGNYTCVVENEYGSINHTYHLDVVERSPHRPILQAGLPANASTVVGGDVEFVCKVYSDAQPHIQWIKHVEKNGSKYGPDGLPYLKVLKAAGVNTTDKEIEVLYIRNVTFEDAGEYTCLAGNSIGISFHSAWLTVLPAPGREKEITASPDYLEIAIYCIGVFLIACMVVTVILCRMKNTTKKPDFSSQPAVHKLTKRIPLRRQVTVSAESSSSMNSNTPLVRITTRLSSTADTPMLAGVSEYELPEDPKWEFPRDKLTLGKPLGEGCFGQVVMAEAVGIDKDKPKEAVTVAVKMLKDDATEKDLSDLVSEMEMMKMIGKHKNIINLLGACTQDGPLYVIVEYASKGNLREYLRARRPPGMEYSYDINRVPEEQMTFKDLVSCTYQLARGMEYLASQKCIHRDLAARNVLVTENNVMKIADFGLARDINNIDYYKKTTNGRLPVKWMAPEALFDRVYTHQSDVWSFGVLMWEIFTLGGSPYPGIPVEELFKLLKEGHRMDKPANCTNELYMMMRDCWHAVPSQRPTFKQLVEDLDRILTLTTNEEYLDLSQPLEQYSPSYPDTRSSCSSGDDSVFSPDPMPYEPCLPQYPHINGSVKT
Fibroblast growth factor receptor (Homo sapiens), sequence (P22455 whole entry, looked up): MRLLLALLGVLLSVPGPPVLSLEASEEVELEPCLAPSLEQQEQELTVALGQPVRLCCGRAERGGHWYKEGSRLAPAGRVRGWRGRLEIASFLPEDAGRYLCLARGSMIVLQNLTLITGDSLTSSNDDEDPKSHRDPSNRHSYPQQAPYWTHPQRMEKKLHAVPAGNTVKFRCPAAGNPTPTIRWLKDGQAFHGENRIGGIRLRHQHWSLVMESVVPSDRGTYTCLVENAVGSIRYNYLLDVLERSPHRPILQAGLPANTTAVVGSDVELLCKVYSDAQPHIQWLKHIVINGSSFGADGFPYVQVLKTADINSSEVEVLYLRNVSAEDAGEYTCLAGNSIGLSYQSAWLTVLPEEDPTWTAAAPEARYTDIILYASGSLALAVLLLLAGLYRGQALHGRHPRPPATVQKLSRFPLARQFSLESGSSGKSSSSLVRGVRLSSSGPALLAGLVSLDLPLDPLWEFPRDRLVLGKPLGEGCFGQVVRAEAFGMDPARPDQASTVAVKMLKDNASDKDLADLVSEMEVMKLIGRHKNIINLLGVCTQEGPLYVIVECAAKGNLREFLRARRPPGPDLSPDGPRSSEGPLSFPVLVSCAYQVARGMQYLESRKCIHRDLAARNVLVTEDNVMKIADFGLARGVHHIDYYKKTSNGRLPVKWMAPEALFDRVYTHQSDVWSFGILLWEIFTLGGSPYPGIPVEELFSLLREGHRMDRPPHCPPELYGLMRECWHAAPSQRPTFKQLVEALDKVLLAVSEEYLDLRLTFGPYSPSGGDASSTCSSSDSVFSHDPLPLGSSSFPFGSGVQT
Fibroblast growth factor receptor (Homo sapiens), sequence (P22607 whole entry, looked up): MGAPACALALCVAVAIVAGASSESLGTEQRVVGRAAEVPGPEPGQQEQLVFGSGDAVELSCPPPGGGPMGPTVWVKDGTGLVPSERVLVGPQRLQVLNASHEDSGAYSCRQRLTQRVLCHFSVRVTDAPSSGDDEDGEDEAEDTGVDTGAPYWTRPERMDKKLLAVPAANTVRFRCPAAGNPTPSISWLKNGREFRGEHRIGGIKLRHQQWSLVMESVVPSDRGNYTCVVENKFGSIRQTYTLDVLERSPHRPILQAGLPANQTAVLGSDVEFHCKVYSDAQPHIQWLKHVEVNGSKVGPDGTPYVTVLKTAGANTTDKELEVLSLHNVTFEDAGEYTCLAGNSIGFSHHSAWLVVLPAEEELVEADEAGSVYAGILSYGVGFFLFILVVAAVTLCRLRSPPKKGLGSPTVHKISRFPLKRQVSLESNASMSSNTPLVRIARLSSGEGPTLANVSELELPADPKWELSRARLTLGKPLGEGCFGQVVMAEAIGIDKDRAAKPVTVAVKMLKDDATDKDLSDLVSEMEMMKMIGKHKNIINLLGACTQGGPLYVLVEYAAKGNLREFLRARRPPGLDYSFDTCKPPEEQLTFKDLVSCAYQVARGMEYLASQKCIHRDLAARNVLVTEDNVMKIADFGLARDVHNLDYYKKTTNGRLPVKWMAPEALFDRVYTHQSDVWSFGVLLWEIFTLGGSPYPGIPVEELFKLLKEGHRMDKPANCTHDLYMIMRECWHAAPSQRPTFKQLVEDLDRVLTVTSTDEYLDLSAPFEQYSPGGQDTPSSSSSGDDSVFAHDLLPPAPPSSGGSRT
In short: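 KATO III cells incubated 6 h with 50 nM compound, then stimulated with FGF1 for 10 min; pFGFR, pPLCγ1 (Tyr783) and pFRS2α immunoblotted.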

[15] = Cmax in mouse at 3 mg/kg, iv measured at 0.083 to 24 hrs by LC-MS/MS analysis; settings: in vivo
[16] = Toxicity in ICR mouse assessed as morphological changes in spleen at 20 mg/kg, po measured for 30 days by hematoxyin-eosin staining based analysis; assay type: organism-based; settings: in vivo, 720 h, time 30 day; in short: as §1
[17] = target: T1, Protein cereblon/Fibroblast growth factor receptor 2; assay: PROTAC activity at CRBN/FGFR2 in human KATO III stomach cancer cell line assessed as FGFR2 degradation by measuring FGFR2 expression level upto 300 nM measured for 6 hrs by Western blotting analysis; assay type: cell-based
In short: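 KATO III cells treated 6 h across 0.5–10,000 nM (DMSO stock, final DMSO below 0.5%); FGFR2 immunoblotted, quantified as FGFR2/β-actin ratio normalized to DMSO-treated cells, three independent biological experiments; DC50 and Dmax derived from the curve.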

[18] = target: Fibroblast growth factor receptor 2 (Homo sapiens) (UniProt P21802); assay: Induction of FGFR2 receptor relocalization in human KATO III stomach cancer cell line at 100 nM measured for 3 hrs by immunofluorescence assay; assay type: cell-based; settings: filed as activator
Fibroblast growth factor receptor 2 (Homo sapiens), sequence (P21802 22-821 limits assumed): as the sequence (P21802 22-821 limits assumed) above
In short: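 KATO III cells treated with 100 nM for 3 or 6 h, fixed in 2% formaldehyde 2 min, blocked 5% BSA 1 h, anti-FGFR2 overnight, Alexa Fluor 488 secondary 1 h, DAPI 10 min; imaged by fluorescence microscopy.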

[19] = AUC (0 to infinity) in mouse at 3 mg/kg, iv measured at 0.083 to 24 hrs by LC-MS/MS analysis; settings: in vivo

For `COc1cc(OC)c(Cl)c(NC(=O)N(C)c2cc(Nc3ccc(N4CCN(C(=O)C5CCN(c6ccc7c(c6)C(=O)N(C6CCC(=O)NC6=O)C7=O)CC5)CC4)cc3)ncn2)c1Cl` (centres undefined), the Activity [1] was “Non-Toxic”, the IC50 [2] was 29.1 nM and the Activity [3] was “inactive”. The inhibition [4] was 76%, the inhibition [5] was 45% and the Activity [6] was “Non-Toxic”. For the same compound, the IC50 (BaF3 [7]) was 125 nM, the IC50 (BaF3 [8]) was 10.3 nM and the Activity [9] was “Non-Toxic”. The AUC(0-inf) [10] was 387 ng·h/mL, the Activity [11] was “Active” and the Activity [12] was “Non-Toxic”. For the same compound, the Activity [13] was “Active”, the Activity [14] was “Active” and the Cmax [15] was 655 ng/mL. For the same compound, the Activity [16] was “Non-Toxic”, the Activity [17] was “inactive” and the Activity [18] was “Active”. For the same compound, the AUC(0-inf) [19] was 422 ng·h/mL.
